Screens as filed in PubChem BioAssay.
SENP7 block: SENP7 protease inhibitors, primary screen, biochemical, luminescence, uHTS. inhibition, % at 5 µM. recombinant SENP7, Z-RLRGG-aminoluciferin luminescence, 40 min. 1.5% of 330,000 active. Sentrin-specific protease 7 (Homo sapiens), Q9BQF6;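 active = inhibition above about 50% at the single test dose, limit read from the data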;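 also: plate controls were DMSO with enzyme for no effect and no enzyme buffer wells for full effect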
SENP8 block-1: SENP8 protease inhibitors, primary screen, biochemical, luminescence; 1.2% of 330,000 active; purified SENP8, Z-RLRGG-aminoluciferin cleavage; Sentrin-specific protease 8 (Homo sapiens), Q96LD8; inhibition, % at 10 µM; AID 2540, 2010; in the data active = inhibition above about 50%
Target sequence (Q96LD8 whole entry, looked up): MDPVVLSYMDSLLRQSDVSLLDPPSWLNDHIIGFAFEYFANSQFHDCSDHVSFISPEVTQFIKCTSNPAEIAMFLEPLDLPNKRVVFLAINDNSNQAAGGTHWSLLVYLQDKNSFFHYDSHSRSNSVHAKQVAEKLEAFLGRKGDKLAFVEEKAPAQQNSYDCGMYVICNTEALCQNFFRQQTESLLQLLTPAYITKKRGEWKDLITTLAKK
SENP6 inh: SENP6 protease inhibitors, primary screen, biochemical, luminescence, uHTS; Sentrin-specific protease 6 (Homo sapiens), Q9GZR1; Recombinant SENP6 catalytic domain, aminoluciferin luminescence; inhibition, % at 10 µM; 1.8% of 330,000 active; AID 2599, 2010;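 active = inhibition above about 50% at the single tested dose, limit read from the data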;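 also: plate controls were DMSO wells with enzyme for no effect and DMSO wells lacking enzyme for full effect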
SENP1 FRET inh: human SENP1 catalytic domain inhibitors, primary screen, biochemical, FRET, uHTS; AID 624204, 2012; recombinant SENP1 catalytic domain, CyPet-SUMO1-YPet FRET cleavage; inhibition, % at 10 µM; 0.21% of 360,000 active; Sentrin-specific protease 1 (Homo sapiens), Q9P0U3;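 active = inhibition at least 30% at 10 µM, raw YFP signal under a set limit, fluorescence ratio 0.5 to 1.5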;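 also: 0% = enzyme with DMSO and 100% = no enzyme wells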
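Test system: human SENP1 catalytic domain; medium: Tris pH 8 buffer plus EDTA, NaCl, BME, BSA, NP40, catalase; incubation: 50 min reaction at room temperature; technique: FRET, CFP and YFP emission; controls: no-enzyme low control and enzyme-plus-DMSO high control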
SENP8 block-2: human SENP8 protease inhibitors, primary screen, biochemical, fluorescence, Nedd8 protein substrate, uHTS | inhibition, % at 20 µM | Sentrin-specific protease 8 (Homo sapiens), Q96LD8 | AID 602440, 2012 | 0.64% of 360,000 active | recombinant SENP8; in the data active = inhibition mostly above about 40%, no sharp cut-off; inactive = mostly below about 27%
SENP8 confirm: SENP8 protease inhibitors, retest, confirmation, biochemical, luminescence, single concentration. shares compounds with SENP7 block. Recombinant SENP8, Z-RLRGG-aminoluciferin luminescence, 60 min. inhibition, % at 12.5 µM. 40% of 6,200 active. AID 488912, 2010;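 active = mean inhibition across replicates above about 50%, limit read from the data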
SENP6 confirm: SENP6 protease inhibitors, confirmation, biochemical, luminescence, single concentration; inhibition, % at 12.5 µM; shares compounds with SENP7 block; 58% of 6,200 active; AID 488915, 2010; recombinant SENP6, Z-RLRGG-aminoluciferin luminescence
SENP7 confirm: SENP7 protease inhibitors, retest, confirmation, biochemical, luminescence, single concentration; AID 488917, 2010; recombinant SENP7, Z-RLRGG-aminoluciferin luminescence, 40 min; inhibition, % at 12.5 µM; shares compounds with SENP7 block; 69% of 6,200 active
Casp3 SENP sel: caspase-3 protease inhibitors, confirmation, selectivity assay for SENP inhibitor project, biochemical, single concentration; inhibition, % at 12.5 µM; shares compounds with SENP7 block; purified caspase-3, Z-DEVD-aminoluciferin luminescence, 60 min; 60% of 6,200 active; AID 488918, 2010;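 active = mean inhibition above about 50%, limit read from the data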;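 also: plate controls were enzyme with DMSO for no effect and wells without caspase-3 for full effect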
Target sequence (P42574 28-227 limits assumed): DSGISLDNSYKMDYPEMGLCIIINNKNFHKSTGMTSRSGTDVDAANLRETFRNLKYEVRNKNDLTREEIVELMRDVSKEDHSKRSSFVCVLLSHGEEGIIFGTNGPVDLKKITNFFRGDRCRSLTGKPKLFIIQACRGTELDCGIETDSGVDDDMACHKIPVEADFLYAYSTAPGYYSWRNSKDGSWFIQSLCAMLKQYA
SENP luc ctr: interferes with luciferase luminescence in SENP counter-screen | shares compounds with SENP7 block | Pre-incubated SENP8/Z-RLRGG-aminoluciferin, luciferase luminescence interference | inhibition, % at 12.5 µM | 39% of 6,200 active;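 active = mean inhibition above about 50% when retested at one dose, limit read from the data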;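 also: plate controls were DMSO wells with completed reaction for no effect and substrate without enzyme for full effect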
Numbers without * were called inactive; i = inactive; . = no result given. In the library only some 2.5% were active in any assay of this set; here they are far more common.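 The calls were made as follows, unless noted: active = mean inhibition above about 50% in the one-dose retest (limit read from the data); inactive = the rest.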

SMILES	SENP7 block	SENP8 block-1	SENP6 inh	SENP1 FRET inh	SENP8 block-2	SENP8 confirm	SENP6 confirm	SENP7 confirm	Casp3 SENP sel	SENP luc ctr
Cc1cc(C=C2C(=O)NC(=O)NC2=O)c(C)n1-c1ccc2c(c1)OCO2	-5	-9	-18	-9	-13	.	.	.	.	.
O=C(CCC(=O)N1C[C@H]2C[C@@H](C1)c1cccc(=O)n1C2)NCc1ccccc1	-3	-2	-19	5	21	.	.	.	.	.
CN(C)C(=O)Oc1ccc(OCc2nc3ccccc3[nH]2)cc1	95*	-6	91*	0	14	94*	94*	100*	96*	93*
O=c1[nH]c(=S)[nH]c(O)c1N=Nc1ccc(S(=O)(=O)N2CCOCC2)cc1	0	-11	-14	-3	35	.	.	.	.	.
CCOc1ccc(N2C(=O)NC(=O)/C(=C/c3cnc(SC)nc3)C2=O)cc1	-2	7	-15	4	6	.	.	.	.	.
COc1ccc(N2CCN(C(CNC(=O)Oc3ccccc3)c3cccnc3)CC2)cc1 (stereo not drawn)	71*	1	8	-2	7	-12	-2	-7	2	3
CSCCC(c1nnnn1C(C)(C)C)N1CCC2(CC1)C(=O)NCN2c1ccccc1 (stereo not drawn)	.	.	.	0	28	.	.	.	.	.
CC(C)CCNC(=O)c1c(N)n(CC2CCCO2)c2nc3ccccc3nc12 (stereo not drawn)	74*	79*	82*	-19	-258	17	48	35	4	5
Cc1ccc(C(=O)N2CC2C)cc1 (stereo not drawn)	.	.	.	0	11	.	.	.	.	.
CNC(=O)Oc1ccc(-c2cn3cc(Cl)ccc3n2)cc1	67*	64*	78*	0	-333	37	37	75*	72*	21
COc1ccc(OC)c(N2C(=O)NC(=O)/C(=C\c3ccc([N+](=O)[O-])s3)C2=O)c1	0	10	51*	7	48*	14	33	14	6	4
CN(C)C(=O)Oc1ccc(OC(=O)N(C)C)cc1	4	4	-6	-1	7	.	.	.	.	.
COc1cc2c(cc1O)[C@@H]1Cc3ccc(OC)c(O)c3CN1CC2	49	64*	74*	-3	80*	10	29	17	6	4
c1ccc2[nH]c(CCN3CCCCC3)nc2c1	.	.	.	-4	19	.	.	.	.	.
CC(C)(C)n1cc(C(=O)c2ccc3ccccc3c2O)cn1	68*	57*	-33	6	9	18	15	2	11	14
CCOC(=O)c1cccc(NC(=O)c2c(O)[nH]c(=O)[nH]c2=O)c1	51*	27	58*	0	7	48	41	81*	73*	45
CCOc1ccccc1CN1C2CCC1CC(c1ccc(C)cc1)C2 (stereo not drawn)	0	14	-5	-1	10	.	.	.	.	.
O=c1[nH]c(=S)[nH]c(O)c1N=Nc1cccc(S(=O)(=O)N2CCOCC2)c1	0	1	-7	-2	32	.	.	.	.	.
Cc1cc(C(=O)N=Nc2c(O)n(C)c3ccccc23)c(C)o1	90*	79*	91*	3	28	54*	56*	48	5	10
O=C(Nc1ccc(Cl)cc1)N1CC2CC(C1)c1cccc(=O)n1C2 (stereo not drawn)	16	-9	-5	3	1	.	.	.	.	.
O=[N+]([O-])c1ccc(NCc2ccccc2)c2nonc12	26	21	43	.	.	.	.	.	.	.
Oc1cc(O)cc(/C=C/c2ccc(O)cc2O)c1	40	46	70*	-3	-499	62*	62*	87*	59*	77*
COc1ccc2c3c([nH]c2c1)C(C)NCC3 (stereo not drawn)	10	-9	-20	-20	-190	.	.	.	.	.
Nc1c2c(nc3sc4c(c13)CCCCC4)CCCC2	19	35	54*	1	13	42	34	67*	46	17
C=CC[C@@H](CC/C=C/C=C/CC/C=C\[C@@H]1CSC([C@@H]2C[C@@H]2C)=N1)OC	-5	7	-16	0	6	.	.	.	.	.
SMILES	SENP7 block	SENP8 block-1	SENP6 inh	SENP1 FRET inh	SENP8 block-2	SENP8 confirm	SENP6 confirm	SENP7 confirm	Casp3 SENP sel	SENP luc ctr
CCC(C)NC(=O)c1c(N)n(Cc2ccc3c(c2)OCO3)c2nc3ccccc3nc12 (stereo not drawn)	68*	92*	90*	-18	i	2	11	11	-3	3
O=c1[nH]c(=S)[nH]c(O)c1N=Nc1ccc(OC(F)F)cc1	93*	92*	94*	8	27	91*	92*	88*	96*	44
Cn1c(O)c(C=Nc2ccc(Br)cc2)c(=O)n(C)c1=O	26	50*	59*	0	-157	2	3	14	0	4
Nc1ccccc1C(=O)OCCOc1ccccc1	95*	86*	90*	1	i	92*	92*	99*	81*	90*
COc1ccc(-n2nnnc2C(c2cccc3ccccc23)N2CCC3(CC2)C(=O)NCN3c2ccccc2)cc1 (stereo not drawn)	.	.	.	0	26	.	.	.	.	.
COc1ccc(-c2cc(=Nc3cccc(C(=O)O)c3)c3cc(C)ccc3o2)cc1	82*	64*	50	2	-408	10	53*	68*	51*	65*
CCCCOC(=O)c1ccc(NC(=O)c2c(O)[nH]c(=O)[nH]c2=O)cc1	-8	-12	-23	4	-1	.	.	.	.	.
CN(C)S(=O)(=O)c1cccc(C(=O)N2CCC(C(=O)O)(c3ccccc3)CC2)c1	-8	-7	-22	0	3	.	.	.	.	.
